Data set [1] has as its target Mast/stem cell growth factor receptor Kit (Homo sapiens) (UniProt P10721). The data set can be described thus: Inhibition of KIT (unknown origin) at 1 uM relative to control; values are per cent of control.
The target of data set [2] is T1, Phosphatidylinositol 4,5-bisphosphate 3-kinase catalytic subunit delta isoform (Homo sapiens) (UniProt O00329).
T1 sequence (whole entry): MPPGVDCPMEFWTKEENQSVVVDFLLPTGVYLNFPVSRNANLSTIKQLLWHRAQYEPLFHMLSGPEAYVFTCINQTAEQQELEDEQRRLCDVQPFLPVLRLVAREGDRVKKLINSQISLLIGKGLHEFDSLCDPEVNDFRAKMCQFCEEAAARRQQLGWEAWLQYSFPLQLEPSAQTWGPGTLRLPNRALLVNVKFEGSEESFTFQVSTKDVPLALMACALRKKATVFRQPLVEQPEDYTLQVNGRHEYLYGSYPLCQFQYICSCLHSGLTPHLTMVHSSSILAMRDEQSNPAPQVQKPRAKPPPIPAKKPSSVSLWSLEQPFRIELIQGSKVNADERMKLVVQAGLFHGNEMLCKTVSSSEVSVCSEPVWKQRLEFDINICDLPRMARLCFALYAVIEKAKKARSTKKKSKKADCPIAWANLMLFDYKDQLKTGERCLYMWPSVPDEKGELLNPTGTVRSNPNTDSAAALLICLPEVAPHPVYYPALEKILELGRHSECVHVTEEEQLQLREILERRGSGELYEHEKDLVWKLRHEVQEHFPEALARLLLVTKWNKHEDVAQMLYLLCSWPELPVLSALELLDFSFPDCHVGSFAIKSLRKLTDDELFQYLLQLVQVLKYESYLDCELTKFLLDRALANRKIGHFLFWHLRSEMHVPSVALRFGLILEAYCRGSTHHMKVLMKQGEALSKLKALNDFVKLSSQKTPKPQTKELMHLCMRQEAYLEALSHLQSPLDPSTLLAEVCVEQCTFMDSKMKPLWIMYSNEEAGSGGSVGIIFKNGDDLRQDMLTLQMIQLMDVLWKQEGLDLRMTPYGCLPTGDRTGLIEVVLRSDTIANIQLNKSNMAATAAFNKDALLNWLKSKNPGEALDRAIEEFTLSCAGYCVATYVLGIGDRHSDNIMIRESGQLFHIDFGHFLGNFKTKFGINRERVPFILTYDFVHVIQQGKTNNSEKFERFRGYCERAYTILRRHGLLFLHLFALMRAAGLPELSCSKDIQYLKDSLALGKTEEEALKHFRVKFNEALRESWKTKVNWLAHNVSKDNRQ
The experiment in a line: Inhibition of PIK3CD (unknown origin) at 1 uM relative to control. The note with it: values are per cent of control. An outline of the steps:
(§1)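 KinomeSCAN competitive binding panel of 100 kinases; compounds tested at 1 µM in duplicate; read-out is percent […] control.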

The target in data set [3] is T2, Serine/threonine-protein kinase PLK4 (Homo sapiens) (UniProt O00444).
T2 sequence (whole entry): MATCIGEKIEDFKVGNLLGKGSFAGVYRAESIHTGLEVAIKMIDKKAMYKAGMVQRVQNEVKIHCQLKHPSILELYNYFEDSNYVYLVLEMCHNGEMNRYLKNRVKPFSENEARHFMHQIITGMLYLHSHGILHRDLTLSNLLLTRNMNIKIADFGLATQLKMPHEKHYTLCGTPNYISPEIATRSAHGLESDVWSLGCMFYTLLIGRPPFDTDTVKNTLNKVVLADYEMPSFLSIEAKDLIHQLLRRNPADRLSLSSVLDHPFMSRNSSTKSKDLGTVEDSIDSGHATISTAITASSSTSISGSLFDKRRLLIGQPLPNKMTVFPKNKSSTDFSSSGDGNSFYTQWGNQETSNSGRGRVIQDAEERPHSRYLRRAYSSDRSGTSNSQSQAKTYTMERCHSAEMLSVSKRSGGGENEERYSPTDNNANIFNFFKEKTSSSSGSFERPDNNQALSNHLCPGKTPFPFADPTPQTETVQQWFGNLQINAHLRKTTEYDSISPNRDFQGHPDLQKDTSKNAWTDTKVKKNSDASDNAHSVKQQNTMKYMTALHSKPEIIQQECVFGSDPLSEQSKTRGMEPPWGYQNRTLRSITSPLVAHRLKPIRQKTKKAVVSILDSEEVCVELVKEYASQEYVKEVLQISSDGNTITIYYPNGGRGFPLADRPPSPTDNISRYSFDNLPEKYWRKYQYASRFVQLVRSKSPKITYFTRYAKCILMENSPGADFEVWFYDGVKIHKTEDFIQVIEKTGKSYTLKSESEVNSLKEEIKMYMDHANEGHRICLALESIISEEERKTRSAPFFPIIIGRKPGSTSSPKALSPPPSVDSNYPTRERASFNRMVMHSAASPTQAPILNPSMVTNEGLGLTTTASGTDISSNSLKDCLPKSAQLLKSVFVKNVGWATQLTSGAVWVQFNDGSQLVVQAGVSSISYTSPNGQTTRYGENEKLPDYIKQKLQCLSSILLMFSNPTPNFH
The data set can be described thus: Inhibition of PLK4 (unknown origin) at 1 uM relative to control. To be noted: values are per cent of control. The method in brief: as §1

In data set [4] the target is Tyrosine-protein kinase ABL1 (Homo sapiens) (UniProt P00519). The data set can be described thus: Inhibition of phosphorylated ABL1 (unknown origin) at 1 uM relative to control; values are per cent of control.
Data set [5] has as its target High affinity nerve growth factor receptor (Homo sapiens) (UniProt P04629). The experiment in a line: Inhibition of TRKA (unknown origin) at 1 uM relative to control. To be noted: values are per cent of control. An outline of the steps: as §1
Data set [6] concerns the target Mitogen-activated protein kinase 1 (Homo sapiens) (UniProt P28482). The experiment in a line: Inhibition of ERK2 (unknown origin) at 1 uM relative to control; values are per cent of control.
Data set [7] addresses Hepatocyte growth factor receptor (Homo sapiens) (UniProt P08581). The experiment in a line: Inhibition of MET (unknown origin) at 1 uM relative to control; values are per cent of control.
Data set [8] concerns the target Serine/threonine-protein kinase B-raf (Homo sapiens) (UniProt P15056). The data set can be described thus: Inhibition of BRAF (unknown origin) at 1 uM relative to control; values are per cent of control.
For data set [9], the target named is Casein kinase I isoform gamma-2 (Homo sapiens) (UniProt P78368). The experiment in a line: Inhibition of CSNK1G2 (unknown origin) at 1 uM relative to control; values are per cent of control.
Data set [10] in a line: Inhibition of CK1gamma (unknown origin) by TR-FRET assay. Details: species or system Homo sapiens. The method in brief: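 CK1 isoform inhibition measured in Lance TR-FRET kinase assays, reported as IC50.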
Data set [11] deals with HCT-116. The data set can be described thus: Induction of apoptosis in human HCT116 cells assessed as activation of caspase 3/7. Format: functional, cell-based.
The nature of data set [12]: Intrinsic clearance in mouse liver microsomes at 1 uM after 30 mins by reverse phase HPLC analysis in presence of NADPH. It is filed as ADME. The note with it: read-out: CLH. The method in brief:
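Reactions were stopped with MeCN after 0 or 30 min. Samples were analysed by reverse-phase HPLC–tandem MS to give intrinsic clearance (µl/min/mg).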
In general terms: Microsomes from liver hold many membrane-bound enzymes, among them those of drug oxidation.

Broadly, the IC50 is the point on the concentration scale where inhibition reaches its midpoint.

Bounds are passed on as bounds.

Sequence of High affinity nerve growth factor receptor (Homo sapiens) (P04629 33-796 limits assumed): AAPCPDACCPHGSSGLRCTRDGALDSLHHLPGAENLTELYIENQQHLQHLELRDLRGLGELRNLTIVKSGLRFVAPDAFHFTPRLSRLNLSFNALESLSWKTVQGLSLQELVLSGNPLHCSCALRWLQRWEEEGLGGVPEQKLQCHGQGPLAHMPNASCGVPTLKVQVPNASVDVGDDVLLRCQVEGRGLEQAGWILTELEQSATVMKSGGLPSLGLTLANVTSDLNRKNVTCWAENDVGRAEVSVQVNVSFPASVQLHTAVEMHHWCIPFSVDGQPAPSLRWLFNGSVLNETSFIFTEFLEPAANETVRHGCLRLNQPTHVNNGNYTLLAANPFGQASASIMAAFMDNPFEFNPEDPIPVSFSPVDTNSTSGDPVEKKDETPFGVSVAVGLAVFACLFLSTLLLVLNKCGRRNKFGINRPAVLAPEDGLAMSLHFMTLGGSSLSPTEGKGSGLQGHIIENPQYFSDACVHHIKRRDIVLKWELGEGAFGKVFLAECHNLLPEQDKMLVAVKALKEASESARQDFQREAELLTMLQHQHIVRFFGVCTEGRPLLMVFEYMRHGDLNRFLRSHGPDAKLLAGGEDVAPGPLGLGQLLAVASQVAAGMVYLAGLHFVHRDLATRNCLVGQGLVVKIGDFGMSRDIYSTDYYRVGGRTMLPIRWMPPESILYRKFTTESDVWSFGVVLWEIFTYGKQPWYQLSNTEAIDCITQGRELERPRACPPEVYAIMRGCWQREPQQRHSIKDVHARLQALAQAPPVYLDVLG
Sequence of Tyrosine-protein kinase ABL1 (Homo sapiens) (P00519 whole entry): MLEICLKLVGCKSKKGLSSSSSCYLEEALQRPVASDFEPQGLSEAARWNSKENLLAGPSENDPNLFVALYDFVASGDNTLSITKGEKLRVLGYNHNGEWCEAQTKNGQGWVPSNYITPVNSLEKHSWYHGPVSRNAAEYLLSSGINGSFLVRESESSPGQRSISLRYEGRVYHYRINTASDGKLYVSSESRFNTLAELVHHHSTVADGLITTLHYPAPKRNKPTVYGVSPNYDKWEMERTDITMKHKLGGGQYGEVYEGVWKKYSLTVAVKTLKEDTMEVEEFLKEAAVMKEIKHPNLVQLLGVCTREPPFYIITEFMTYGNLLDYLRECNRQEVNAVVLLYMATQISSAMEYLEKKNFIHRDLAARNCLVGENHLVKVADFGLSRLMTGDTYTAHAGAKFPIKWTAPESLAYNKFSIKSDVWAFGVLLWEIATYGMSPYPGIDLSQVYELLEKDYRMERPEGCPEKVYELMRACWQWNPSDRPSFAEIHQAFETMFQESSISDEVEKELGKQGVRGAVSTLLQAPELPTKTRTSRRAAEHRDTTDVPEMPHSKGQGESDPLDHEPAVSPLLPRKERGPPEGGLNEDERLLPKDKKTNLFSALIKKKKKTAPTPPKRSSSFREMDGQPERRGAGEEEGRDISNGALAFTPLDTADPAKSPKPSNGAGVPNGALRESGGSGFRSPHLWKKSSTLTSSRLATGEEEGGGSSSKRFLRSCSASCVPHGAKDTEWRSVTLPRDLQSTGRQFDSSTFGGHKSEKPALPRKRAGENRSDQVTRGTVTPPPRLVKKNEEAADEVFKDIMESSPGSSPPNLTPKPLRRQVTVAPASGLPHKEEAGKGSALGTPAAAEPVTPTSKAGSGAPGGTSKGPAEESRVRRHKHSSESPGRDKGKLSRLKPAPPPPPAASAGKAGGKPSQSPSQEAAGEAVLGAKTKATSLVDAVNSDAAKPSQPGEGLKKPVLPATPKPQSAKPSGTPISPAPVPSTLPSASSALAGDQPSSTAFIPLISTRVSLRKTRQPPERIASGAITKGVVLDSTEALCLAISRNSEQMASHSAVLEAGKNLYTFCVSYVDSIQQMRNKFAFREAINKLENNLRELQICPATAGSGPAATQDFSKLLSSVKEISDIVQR
Sequence of Hepatocyte growth factor receptor (Homo sapiens) (P08581 whole entry): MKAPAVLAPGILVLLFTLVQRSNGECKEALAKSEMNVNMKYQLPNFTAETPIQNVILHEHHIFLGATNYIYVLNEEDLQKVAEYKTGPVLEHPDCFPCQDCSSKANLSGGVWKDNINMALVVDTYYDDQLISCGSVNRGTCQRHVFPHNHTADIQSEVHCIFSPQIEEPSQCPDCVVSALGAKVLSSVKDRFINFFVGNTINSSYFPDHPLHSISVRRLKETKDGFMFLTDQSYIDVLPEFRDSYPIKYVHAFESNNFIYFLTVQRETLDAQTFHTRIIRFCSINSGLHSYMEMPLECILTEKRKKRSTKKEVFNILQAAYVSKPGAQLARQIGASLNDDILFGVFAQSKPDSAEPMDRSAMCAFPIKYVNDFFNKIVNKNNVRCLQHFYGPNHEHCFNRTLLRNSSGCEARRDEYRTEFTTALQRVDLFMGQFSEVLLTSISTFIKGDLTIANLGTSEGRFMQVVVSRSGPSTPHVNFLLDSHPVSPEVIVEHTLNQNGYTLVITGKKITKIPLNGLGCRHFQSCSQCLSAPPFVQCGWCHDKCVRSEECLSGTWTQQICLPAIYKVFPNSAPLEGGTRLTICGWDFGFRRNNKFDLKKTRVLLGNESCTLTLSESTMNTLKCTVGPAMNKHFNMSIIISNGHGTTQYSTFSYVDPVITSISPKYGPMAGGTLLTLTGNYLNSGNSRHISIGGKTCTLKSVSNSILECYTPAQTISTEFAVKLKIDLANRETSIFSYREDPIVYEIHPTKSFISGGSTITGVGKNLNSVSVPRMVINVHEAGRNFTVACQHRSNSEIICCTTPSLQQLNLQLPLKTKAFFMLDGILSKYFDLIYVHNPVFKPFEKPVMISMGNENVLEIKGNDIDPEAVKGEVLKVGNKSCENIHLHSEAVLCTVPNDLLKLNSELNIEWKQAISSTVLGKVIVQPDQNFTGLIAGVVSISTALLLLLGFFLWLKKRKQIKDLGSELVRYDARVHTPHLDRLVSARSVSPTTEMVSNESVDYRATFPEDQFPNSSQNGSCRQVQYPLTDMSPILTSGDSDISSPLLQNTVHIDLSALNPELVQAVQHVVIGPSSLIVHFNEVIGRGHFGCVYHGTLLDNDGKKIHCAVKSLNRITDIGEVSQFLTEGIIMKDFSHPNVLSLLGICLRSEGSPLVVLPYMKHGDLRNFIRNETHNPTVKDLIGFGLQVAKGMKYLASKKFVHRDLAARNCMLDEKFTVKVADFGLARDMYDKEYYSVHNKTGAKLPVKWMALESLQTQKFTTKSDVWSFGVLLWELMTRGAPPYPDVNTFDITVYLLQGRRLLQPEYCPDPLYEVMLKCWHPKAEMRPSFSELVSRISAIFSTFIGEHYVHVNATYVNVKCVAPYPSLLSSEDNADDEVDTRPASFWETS
Sequence of Mitogen-activated protein kinase 1 (Homo sapiens) (P28482 whole entry): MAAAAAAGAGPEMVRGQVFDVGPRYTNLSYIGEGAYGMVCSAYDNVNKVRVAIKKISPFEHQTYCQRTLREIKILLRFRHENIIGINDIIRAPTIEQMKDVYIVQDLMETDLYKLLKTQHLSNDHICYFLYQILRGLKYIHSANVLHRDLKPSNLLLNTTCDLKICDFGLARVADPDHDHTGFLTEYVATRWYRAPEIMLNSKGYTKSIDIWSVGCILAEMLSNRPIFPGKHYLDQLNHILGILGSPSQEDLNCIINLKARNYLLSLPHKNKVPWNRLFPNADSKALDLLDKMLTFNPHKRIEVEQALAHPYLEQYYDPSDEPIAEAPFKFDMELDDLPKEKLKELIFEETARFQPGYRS
Sequence of Casein kinase I isoform gamma-2 (Homo sapiens) (P78368 whole entry, looked up, canonical isoform): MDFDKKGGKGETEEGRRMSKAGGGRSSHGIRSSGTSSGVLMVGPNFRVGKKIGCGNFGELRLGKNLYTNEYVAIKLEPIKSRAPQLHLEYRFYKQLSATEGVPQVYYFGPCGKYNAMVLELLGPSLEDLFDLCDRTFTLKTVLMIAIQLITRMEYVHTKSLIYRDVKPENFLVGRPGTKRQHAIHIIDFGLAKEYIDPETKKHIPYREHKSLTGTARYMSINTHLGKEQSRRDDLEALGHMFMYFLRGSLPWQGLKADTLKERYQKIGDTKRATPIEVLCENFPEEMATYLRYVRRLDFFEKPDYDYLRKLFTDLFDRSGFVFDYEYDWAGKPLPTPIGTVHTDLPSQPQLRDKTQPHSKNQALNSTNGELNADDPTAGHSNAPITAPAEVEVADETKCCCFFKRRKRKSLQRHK
Sequence of Serine/threonine-protein kinase B-raf (Homo sapiens) (P15056 whole entry, canonical isoform): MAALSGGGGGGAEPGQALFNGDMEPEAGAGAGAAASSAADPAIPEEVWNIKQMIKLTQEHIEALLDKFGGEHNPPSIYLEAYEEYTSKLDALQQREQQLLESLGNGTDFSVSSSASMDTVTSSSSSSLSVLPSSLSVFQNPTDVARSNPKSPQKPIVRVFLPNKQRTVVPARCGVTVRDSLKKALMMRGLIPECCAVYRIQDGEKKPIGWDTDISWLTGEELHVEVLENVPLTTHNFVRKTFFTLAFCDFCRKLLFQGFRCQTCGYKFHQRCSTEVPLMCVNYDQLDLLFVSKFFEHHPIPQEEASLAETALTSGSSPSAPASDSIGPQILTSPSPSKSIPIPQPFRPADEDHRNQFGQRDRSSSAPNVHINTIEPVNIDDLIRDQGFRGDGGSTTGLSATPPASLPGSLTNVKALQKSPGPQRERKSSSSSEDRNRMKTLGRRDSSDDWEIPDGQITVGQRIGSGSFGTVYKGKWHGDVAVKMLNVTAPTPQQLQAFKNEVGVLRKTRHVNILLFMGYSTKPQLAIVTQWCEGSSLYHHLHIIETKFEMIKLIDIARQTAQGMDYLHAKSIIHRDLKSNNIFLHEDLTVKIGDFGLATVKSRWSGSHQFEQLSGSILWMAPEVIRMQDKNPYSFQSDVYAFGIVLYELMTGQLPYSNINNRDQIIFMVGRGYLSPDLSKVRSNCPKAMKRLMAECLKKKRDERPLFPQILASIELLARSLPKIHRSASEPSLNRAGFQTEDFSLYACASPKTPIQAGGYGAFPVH

Regarding `CCOC(=O)c1sc(-c2ccncc2)nc1O`, the residual activity in data set [1] amounted to 100%; in data set [4] it was 100%; in data set [6], 93%; in [7], 81%; in [8] it was 100%; in data set [9], 77%. The residual binding, % of control worked out at 97% in [2], 100% in [3] and 100% in [5].

Consider `NC(=O)c1sc(-c2ccnc(N)n2)nc1-c1ccc(Cl)cc1Cl`, for which the IC50 is 760 nM in [10] and more than 50000 nM in data set [11]. Further, the residual activity in [1] came to 75%; in [4] it was 100%; in data set [6] it was 79%; in data set [7], 88%; in [8], 80%; in data set [9], 5%. In addition, the results for the residual binding, % of control in [2], in [3] and in data set [5] were 78%, 92% and 100%, respectively. For the same compound, the microsomal CLint at 1 µM in [12] was 57 µL/min/mg.

Regarding `COc1ccc(-c2nc(-c3ccnc(N)n3)sc2C(N)=O)c(Cl)c1`, the IC50 in [10] was 1900 nM; in [11] it was more than 50000 nM. The residual activity amounted to 78% in data set [1]; 90% in data set [4]; 82% in data set [6]; 86% in data set [7]; 100% in data set [8]; 5.2% in [9]. In addition, the values for the residual binding, % of control in data set [2], in data set [3] and in data set [5] were 55%, 100% and 92%, respectively. Also, in [12], the microsomal CLint at 1 µM is 155 µL/min/mg.
